Measured values of several laboratories.
Lines come from different studies, so protocols differ.
Cell line: IGROV-1
Observed: cell growth or viability

COc1cc2c3cc1Oc1c(OC)c(OC)cc4c1[C@@H](Cc1ccc(O)c(c1)Oc1ccc(cc1)C[C@@H]3N(C)CC2)N(C)CC4 has an IC50 of 29.6 µM (72 h).
For Cc1cc(C)n(C(=S)[S][Au][PH](CCCCCC[PH]([Au][S]C(=S)n2nc(C)cc2C)(c2ccccc2)c2ccccc2)(c2ccccc2)c2ccccc2)n1, the GI50 was 1.19 µM.
The GI50 of COc1ccc(-c2ccc(-c3ccc(C(=N)N)nc3)s2)cc1 is reported as 1.84 µM (SRB).
COc1cccc(Oc2ccccc2NC(=O)CNC(=O)c2cccc3ccccc23)c1 has a GI50 of 1.05 µM (SRB; 48 h).
With COc1ccc(C(=O)/C=C/c2cccc3ccccc23)cc1S(N)(=O)=O the GI50 was 2.3 µM (SRB; 48 h).
For S=C([S][Au-][P+](CCCCCC[P+]([Au-][S]C(=S)n1cccn1)(c1ccccc1)c1ccccc1)(c1ccccc1)c1ccccc1)n1cccn1, the GI50 was 2.26 µM.
COc1ccc(C(=O)/C=C/c2ccc3c(c2)OCCO3)cc1S(N)(=O)=O gave an inhibition of 36% (SRB; 10 µM).
COc1ccc(-c2ccc(-c3ccc(C(=N)N)nc3)s2)cc1Cl gave a GI50 of 1.78 µM (SRB).
